Source: BindingDB's records for doi:10.1021/acsmedchemlett.8b00442 (University of Helsinki, 2018)

Biological target: T1, Phosphatidylserine lipase ABHD16A (Homo sapiens, UniProt O95870)
T1 sequence (O95870 whole entry): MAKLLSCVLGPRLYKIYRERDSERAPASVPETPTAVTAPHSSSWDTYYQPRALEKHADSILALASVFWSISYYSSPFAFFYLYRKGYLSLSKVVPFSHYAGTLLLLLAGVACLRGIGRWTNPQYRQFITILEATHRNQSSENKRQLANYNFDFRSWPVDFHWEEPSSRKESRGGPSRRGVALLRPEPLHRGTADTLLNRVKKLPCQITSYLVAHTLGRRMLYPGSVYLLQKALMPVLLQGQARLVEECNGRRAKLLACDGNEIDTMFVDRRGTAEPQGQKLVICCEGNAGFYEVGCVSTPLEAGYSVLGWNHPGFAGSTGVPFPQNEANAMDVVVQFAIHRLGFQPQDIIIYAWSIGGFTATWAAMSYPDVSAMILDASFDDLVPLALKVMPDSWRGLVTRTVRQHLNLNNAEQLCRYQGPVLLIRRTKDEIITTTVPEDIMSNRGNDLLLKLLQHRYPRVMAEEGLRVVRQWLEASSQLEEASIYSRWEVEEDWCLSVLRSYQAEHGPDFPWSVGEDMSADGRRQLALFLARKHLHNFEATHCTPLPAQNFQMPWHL
Test: Inhibition of ABHD16A (unknown origin)
In short: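 Lysates of HEK293 cells transiently overexpressing human ABHD16A were pretreated for 30 min with DMSO (control) or inhibitor. 1-LG substrate (25 µM final) was then added, and liberated glycerol was measured. Screening was at 10 µM as % control activity (n=2-3). Dose-response used 0.1-100 µM, duplicate wells from two independent experiments, giving IC50.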

Compound `COc1nn(-c2ccc(F)cc2)c(=O)o1` has an IC50 of 32 nM.
